In ChEMBL document CHEMBL4840316, “Structure-based screening for the discovery of 1,2,4-oxadiazoles as promising hits for the development of new anti-inflammatory agents interfering with eicosanoid biosynthesis pathways” (Eur J Med Chem, 2021) one finds Activity data, which are given here for two molecules.

The subject of one data set is A549. As to the kind of experiment: Cytotoxicity against human A549 cells assessed as cell viability at 10 uM measured after 48 hrs by MTT assay. The data set is classed as cell-based. The following applies: a549, 48 h. The essentials: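 A549 cells in DMEM + 10% FBS, 2 × 10^4 per well, seeded in triplicate. Exposed to 10 µM compound or 0.1% DMSO for 48 h at 37 °C, 5% CO2. MTT added for 1 h, formazan dissolved in DMSO, absorbance read at 570 nm. Viability given as % of vehicle, n = 3.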
In general terms: Tetrazolium dyes change colour on reduction, which living cells bring about.

Data set [1] addresses T1, Polyunsaturated fatty acid 5-lipoxygenase (Homo sapiens) (UniProt P09917).
T1 sequence (whole entry): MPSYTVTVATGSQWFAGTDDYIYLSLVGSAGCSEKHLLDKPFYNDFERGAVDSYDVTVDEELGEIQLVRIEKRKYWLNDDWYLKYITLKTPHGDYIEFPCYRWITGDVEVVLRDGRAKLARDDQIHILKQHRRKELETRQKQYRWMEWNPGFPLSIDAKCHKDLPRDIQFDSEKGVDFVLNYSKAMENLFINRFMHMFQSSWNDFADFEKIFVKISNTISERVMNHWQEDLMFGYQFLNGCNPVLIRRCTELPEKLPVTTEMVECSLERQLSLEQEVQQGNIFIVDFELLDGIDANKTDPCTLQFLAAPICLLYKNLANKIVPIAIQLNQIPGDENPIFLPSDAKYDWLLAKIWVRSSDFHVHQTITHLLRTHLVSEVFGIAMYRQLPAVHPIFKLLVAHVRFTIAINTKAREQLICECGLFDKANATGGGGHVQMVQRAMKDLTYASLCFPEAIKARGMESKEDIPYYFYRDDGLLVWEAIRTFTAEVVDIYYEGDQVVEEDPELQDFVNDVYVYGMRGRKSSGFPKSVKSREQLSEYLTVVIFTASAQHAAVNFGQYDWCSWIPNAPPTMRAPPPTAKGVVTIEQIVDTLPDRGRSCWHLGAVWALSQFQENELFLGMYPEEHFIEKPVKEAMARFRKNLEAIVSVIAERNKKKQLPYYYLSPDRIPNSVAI
Kind of data set: Inhibition of 5-LO in A23187-stimulated human intact neutrophils assessed as reduction in LTB4/5-HETE formation by measuring residual activity at 10 uM measured after 20 mins by RP-HPLC method. It counts as tissue-based. The following applies: Neutrophil. The essentials:
(§1)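 Human neutrophils at 5 × 10^6/mL in PBS with 0.1% glucose and 1 mM CaCl2. Pre-incubated with compound or 0.1% DMSO for 10 min at 37 °C. Stimulated with 2.5 µM A23187, with or without 20 µM AA, for 10 min at 37 °C. Stopped with cold methanol; PGB1 internal standard. LTB4, its trans isomers and 5-HETE quantified by SPE and RP-HPLC; % of control.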

For data set [2], the target named is T1, Polyunsaturated fatty acid 5-lipoxygenase (Homo sapiens). As to the kind of experiment: Inhibition of 5-LO (unknown origin) expressed in Escherichia coli BL21 assessed as residual activity at 10 uM by RP-HPLC method relative to control. The essentials: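 Human recombinant 5-LO expressed in E. coli BL21 and purified on ATP-agarose. 0.5 µg enzyme in 1 mL PBS + 1 mM EDTA pre-incubated with compound or 0.1% DMSO for 10 min on ice. Reaction started with 20 µM AA and 2 mM CaCl2, run 10 min at 37 °C, stopped with ice-cold methanol. Products analysed; activity as % of control.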

Data set [3] concerns the target Prostaglandin G/H synthase 1 (Ovis aries) (UniProt P05979). As to the kind of experiment: Inhibition of ovine COX-1 assessed as residual activity at 10 uM using arachidonic acid as substrate preincubated for 5 mins by RP-HPLC method relative to control. The following applies: time 10.0 min.
The target of data set [4] is T2, Bifunctional epoxide hydrolase 2 (Homo sapiens) (UniProt P34913).
T2 sequence (whole entry): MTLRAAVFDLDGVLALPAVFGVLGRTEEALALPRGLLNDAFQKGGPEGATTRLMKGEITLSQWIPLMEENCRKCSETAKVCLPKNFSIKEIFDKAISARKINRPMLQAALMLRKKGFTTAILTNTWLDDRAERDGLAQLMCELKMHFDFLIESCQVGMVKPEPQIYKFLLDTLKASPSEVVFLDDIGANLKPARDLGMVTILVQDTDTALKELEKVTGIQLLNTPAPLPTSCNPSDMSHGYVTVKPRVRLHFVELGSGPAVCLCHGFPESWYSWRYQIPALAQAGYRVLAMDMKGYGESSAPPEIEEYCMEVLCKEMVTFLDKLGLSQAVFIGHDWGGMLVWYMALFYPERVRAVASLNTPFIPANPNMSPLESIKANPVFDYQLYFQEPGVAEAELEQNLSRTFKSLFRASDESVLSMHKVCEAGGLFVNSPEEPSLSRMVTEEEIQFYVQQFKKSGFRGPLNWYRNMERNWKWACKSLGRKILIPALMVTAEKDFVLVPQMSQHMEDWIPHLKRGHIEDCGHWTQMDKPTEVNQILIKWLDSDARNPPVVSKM
As to the kind of experiment: Inhibition of recombinant human sEH expressed in sf9 insect cells assessed as residual activity at 10 uM using PHOME as substrate preincubated for 15 mins followed by substrate addition and measured after 60 mins relative to control. The following applies: time 75.0 min. The essentials:
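Human recombinant sEH from baculovirus-infected Sf9 cells, affinity-purified. Diluted in 25 mM Tris pH 7 with 0.1 mg/mL BSA. Pre-incubated 15 min at room temperature with 10 µM compound or 0.1% DMSO. 50 µM PHOME added, run 60 min at room temperature, stopped with ZnSO4. Fluorescence read at ex 330 / em 465 nm.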

In data set [5] the target is T3, Prostaglandin E synthase (Homo sapiens) (UniProt O14684).
T3 sequence (whole entry): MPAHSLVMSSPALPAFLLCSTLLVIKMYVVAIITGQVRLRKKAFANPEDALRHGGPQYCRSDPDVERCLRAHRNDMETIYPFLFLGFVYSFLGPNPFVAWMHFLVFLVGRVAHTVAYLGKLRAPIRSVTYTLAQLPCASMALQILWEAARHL
As to the kind of experiment: Inhibition of mPGES-1 obtained from IL-beta stimulated human A549 cells microsomes assessed as residual activity by measuring conversion of PGH2 to PGE2 at 10 uM by cell-free RP-HPLC method. The following applies: Microsome. The method, boiled down: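 Microsomes from A549 cells stimulated with IL-1β (1 ng/ml) for 48 h. Diluted in 0.1 M potassium phosphate pH 7.4 with 2.5 mM glutathione. Pre-incubated 15 min on ice with compound (single 10 µM, or 0.03–10 µM for the curve) or 1% DMSO. 20 µM PGH2 added for 1 min; stopped with FeCl3/citric acid containing 11β-PGE2 standard. PGE2 measured by SPE and RP-HPLC. n = 3.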

Another data set has as its system Monocyte. As to the kind of experiment: Cytotoxicity against human monocyte cells assessed as cell viability at 10 uM measured after 24 hrs by MTT assay. It counts as cell-based. The essentials: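 Human monocytes isolated from PBMC by adherence, 0.2 × 10^6 per well in buffer. Exposed to 10 µM compound or 0.5% DMSO for 24 h (37 °C, 5% CO2). MTT for 2 h, then SDS lysis (10%, pH 4.5) for 17 h. Absorbance read at 570 nm; viability as % of vehicle, n = 3.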

The target in data set [6] is T1, Polyunsaturated fatty acid 5-lipoxygenase (Homo sapiens). As to the kind of experiment: Inhibition of 5-LO in A23187/AA-stimulated human intact neutrophils assessed as reduction in LTB4/5-HETE formation by measuring residual activity at 10 uM measured after 20 mins by RP-HPLC method. The data set is classed as tissue-based. The following applies: Neutrophil. The essentials: as §1

Sequence of Prostaglandin G/H synthase 1 (Ovis aries) (P05979 whole entry, looked up): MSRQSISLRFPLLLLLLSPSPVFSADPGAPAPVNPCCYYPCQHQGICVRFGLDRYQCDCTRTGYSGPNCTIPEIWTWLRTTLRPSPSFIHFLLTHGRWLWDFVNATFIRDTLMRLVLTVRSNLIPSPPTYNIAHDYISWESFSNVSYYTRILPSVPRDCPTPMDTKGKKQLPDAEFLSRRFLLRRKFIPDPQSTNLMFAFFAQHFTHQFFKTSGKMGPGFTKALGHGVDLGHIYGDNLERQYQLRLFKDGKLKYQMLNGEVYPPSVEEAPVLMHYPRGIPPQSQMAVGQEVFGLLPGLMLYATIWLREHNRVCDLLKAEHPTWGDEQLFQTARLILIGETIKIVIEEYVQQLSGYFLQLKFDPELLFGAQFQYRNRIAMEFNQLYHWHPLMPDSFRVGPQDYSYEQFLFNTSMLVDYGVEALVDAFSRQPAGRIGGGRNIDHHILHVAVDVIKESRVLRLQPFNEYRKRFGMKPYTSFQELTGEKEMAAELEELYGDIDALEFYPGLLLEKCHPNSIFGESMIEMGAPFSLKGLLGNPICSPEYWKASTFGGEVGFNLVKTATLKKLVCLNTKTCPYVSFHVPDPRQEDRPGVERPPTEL

As for `Oc1cccc(CCc2nc(-c3ccc(-c4ccsc4)cc3)no2)c1`, the Activity result was “Non-Toxic” in the data set with A549; 19.9% in data set [1]; 105% in data set [2]; 47.7% in data set [3]; over 50% in data set [4]; 76.4% in data set [5]. Moreover, the Activity result was “Non-Toxic” in the data set on Monocyte and 14.9% in data set [6].

Regarding `Oc1c(F)c(F)cc(-c2nc(-c3ccc(-c4ccsc4)cc3)no2)c1F`, the Activity entry in the data set on A549 was “Non-Toxic”; in data set [1], 1.7%; in data set [2] it was 10.3%; in data set [3] it was 34.7%; in data set [4] it was over 50%; in data set [5], 25.4%. Besides, the Activity entry was “Non-Toxic” in the data set on Monocyte and 18.5% in data set [6].
